Data on 96 molecules can be found in ChEMBL document CHEMBL4513216, “Probing the Open Global Health Chemical Diversity Library for Multistage-Active Starting Points for Next-Generation Antimalarials” (ACS Infect Dis, 2020).

This data set in a line: Toxicity liver stage against HepG2, at 10uM. In kind it is cell-based. Set-up: test concentration 10 uM, cell line HepG2-A16-CD81EGFP. The following applies: human, HepG2-A16-CD81EGFP cells; read-out: INHIBITION
The method, boiled down:
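Uninfected HepG2-A16-CD81EGFP cells, 3 × 10^3 per well, 1536-well, plated on prespotted compound at 10 μM final, parasite-free screening media added to match infected plates; puromycin 10 μM positive, DMSO 0.5% negative; run in parallel with 48 h PbLuc assay at 37 °C, 5% CO2; viability by CellTiter-Glo luminescence, normalized to controls.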
As to `COc1ccc2c(c1)nc1n2[C@@H](CN(C2CCC2)C2CCC2)COC1`, the cytotoxicity at 10 µM was determined as 5.96%.

On to `COc1ccc(CN2CCCCCC2c2cccs2)c(OC)c1` (stereo unspecified), for which the cytotoxicity at 10 µM is 11%.

`O=S(=O)(NCC1(O)CCOc2ccccc21)c1ccccc1F` (stereo unspecified): the cytotoxicity at 10 µM is 7.22%.

In the case of `Cc1nccn1-c1ccc(=O)n(CCNC(=O)c2ccncc2)n1`, the cytotoxicity at 10 µM is -3.18%.

Turning to `Cn1c(C(F)(F)F)nn(CCNC(=O)c2ccccn2)c1=O`, the cytotoxicity at 10 µM was -1.4%.

Turning to `CC(=O)N1CC[C@@H](N2CCN(C)CC2)[C@@H]1Cc1ccccc1`, the cytotoxicity at 10 µM was found to be 9.04%.

Turning to `CCC(C)Nc1ccc2c(c1)C1(CCOCC1)C(=O)N2c1ccccc1` (stereo unspecified), the cytotoxicity at 10 µM was determined as 8.7%.

As to `CC(C)C(=O)N1CCCC2(CCCN2Cc2cccnc2)C1` (stereo unspecified), the cytotoxicity at 10 µM was found to be 5.22%.

In the case of `CO[C@@H]1CCN(S(=O)(=O)c2cn(C)cn2)[C@H]1Cc1ccccc1`, the cytotoxicity at 10 µM turned out to be 7.13%.

`Cc1ccc(S(=O)(=O)NC2=NCN(CCc3cccs3)CN2)cc1`: the cytotoxicity at 10 µM turned out to be 4.77%.

As to `CSc1ncnc(NCc2cccs2)c1C#N`, the cytotoxicity at 10 µM was -0.277%.

On to `CCc1nc(NCCCn2cccn2)c2c(n1)c(C)nn2C`, for which the cytotoxicity at 10 µM stood at 6.41%.

`Cc1cc(C(=O)N2CCN(c3ncc4c(n3)CCOC4)CC2)sc1C`: the cytotoxicity at 10 µM amounted to 0.794%.

On to `CC(NC(=O)C1CC1)c1cc(O)nc(-c2cccnc2)n1` (stereo unspecified), for which the cytotoxicity at 10 µM was 2.67%.

For `CS(=O)(=O)N1CCCC1c1ccnc2nccn12` (stereo unspecified), the cytotoxicity at 10 µM was -2.62%.

Take `NC(=O)c1cnn2c(C3CCCN(C4CCOCC4)C3)ccnc12` (stereo unspecified): the cytotoxicity at 10 µM was found to be 4.34%.

Consider `O=C1NC2(CCCN(C(=O)CCn3cccn3)C2)Oc2ccccc21` (stereo unspecified), for which the cytotoxicity at 10 µM is -6.19%.

As for `COc1ccc(C(C)NCc2ccsc2)cc1Cn1cccn1` (stereo unspecified), the cytotoxicity at 10 µM worked out at 7.86%.

On to `CC(C)(CNC(=O)C1(c2ccccc2)CCOCC1)C(=O)O`, for which the cytotoxicity at 10 µM was 1.25%.

`Cc1ccc(OCc2cccc(C(=O)N(C)C(C)CC#N)c2)cn1` (stereo unspecified): the cytotoxicity at 10 µM amounted to 6.36%.

On to `COc1cc(C(=O)NC2COc3ccccc3C2)ccc1OCC(N)=O` (stereo unspecified), for which the cytotoxicity at 10 µM was -22.8%.

Consider `Cc1nc(NS(=O)(=O)c2ccc(F)c(Br)c2)no1`, for which the cytotoxicity at 10 µM was 6.04%.

As to `CC1(C)CN(C(=O)c2cc(F)cc3[nH]cnc23)CCS1`, the cytotoxicity at 10 µM is -7.36%.

Turning to `CCC(C(=O)NCCc1coc(-c2ccc(C)cc2)n1)N(C)C` (stereo unspecified), the cytotoxicity at 10 µM was -1.13%.

Consider `O=C(OCC1CCCN(C(=O)c2ccccc2)C1)c1cscn1` (stereo unspecified), for which the cytotoxicity at 10 µM was -9.92%.

Take `O=C(c1cccc(NCCOc2ccc(F)cc2)c1)N1CCOCC1`: the cytotoxicity at 10 µM is 7.43%.

On to `CC(C)(NC(=O)CCc1ccco1)c1ccc2c(c1)OCCO2`, for which the cytotoxicity at 10 µM came to 1.44%.

Regarding `CC(CN1CCOCC1)NC(=O)NCc1cccs1` (stereo unspecified), the cytotoxicity at 10 µM was -15.9%.

With `CC(=O)NCCNC(=O)c1ccc(C)c(-n2cccc2)c1`, the cytotoxicity at 10 µM was -2.04%.

Take `CC(c1nc(C2CC2)no1)N1CCN(CC(=O)N2CCOCC2)CC1` (stereo unspecified): the cytotoxicity at 10 µM worked out at 6.75%.

For the molecule `O=C(CN1CCOC(Cn2cccn2)C1)Nc1cccnc1` (stereo unspecified), the cytotoxicity at 10 µM came to 10.7%.

On to `Cc1noc(CNC(=O)N2CCN(c3nc(C)c(C)s3)CC2)n1`, for which the cytotoxicity at 10 µM was -19.5%.

For the molecule `Cc1cc(C)c(CNC(=O)NC2COc3ccccc3C2)c(=O)[nH]1` (stereo unspecified), the cytotoxicity at 10 µM was -13.8%.

As to `O=C(Nc1ccn(Cc2cccc3cccnc23)n1)C1COCCO1` (stereo unspecified), the cytotoxicity at 10 µM was determined as 5.18%.

`CCOc1ccc(N(C)S(=O)(=O)c2c[nH]c(C(C)C)n2)cc1`: the cytotoxicity at 10 µM is -4.52%.

As for `CC(Cc1ccco1)NC(=O)C1=NN(c2ccccc2)C(=O)CC1` (stereo unspecified), the cytotoxicity at 10 µM amounted to 0.537%.

With `Cc1nc2scc(C)n2c1CNc1ccc(C(=O)O)cc1`, the cytotoxicity at 10 µM is 7.05%.

Regarding `Cc1cc(F)c2c(c1)CCCN2C(=O)c1cncc(Br)c1`, the cytotoxicity at 10 µM stood at 1.25%.

On to `CC(=O)N1CCC(Nc2cccc(OC(F)F)c2C)CC1`, for which the cytotoxicity at 10 µM is -15.1%.

Consider `CCN(CC)C(=O)c1cccc(Cn2nc(C)cc2C)c1`, for which the cytotoxicity at 10 µM was -5.93%.

`CN(CC(=O)NCC(C)(C)c1ccc2c(c1)OCO2)c1cnccn1`: the cytotoxicity at 10 µM was -7.5%.

As to `CCOC(=O)C1CCN(CCCc2nnnn2-c2ccccc2)CC1`, the cytotoxicity at 10 µM was found to be 0.462%.

On to `Cc1ccc(CNC(=O)NCc2ccco2)s1`, for which the cytotoxicity at 10 µM came out at 3.47%.

Regarding `CC(C)Oc1cccc(CC(=O)N(CC(N)=O)C2CCCC2)c1`, the cytotoxicity at 10 µM was -2.09%.

As for `c1ccc2oc(NC3CCCN(Cc4noc(C5CC5)n4)C3)nc2c1` (stereo unspecified), the cytotoxicity at 10 µM is -0.989%.

With `CCN(Cc1ccco1)C(=O)c1cc(OC)c2c(c1)OCCO2`, the cytotoxicity at 10 µM was -4.22%.

Turning to `COc1cc(N2C[C@H](OCc3cccnc3)[C@H]3OCCC[C@H]32)ncn1`, the cytotoxicity at 10 µM was 4.13%.

For `CC1(C)OC(=O)N(CCCOc2ccc(F)cc2)C1=O`, the cytotoxicity at 10 µM stood at 0.17%.

With `CCN(CC)C(=O)Cn1cc(C(=O)NCCc2scnc2C)nn1`, the cytotoxicity at 10 µM was -4.47%.

As to `O=C(Cc1ccccn1)N1CCCC(c2nccn2CC2CCC2)C1` (stereo unspecified), the cytotoxicity at 10 µM was -2.11%.

For the molecule `CCc1cc(N(C)Cc2ccncn2)n2nccc2n1`, the cytotoxicity at 10 µM amounted to 3.61%.

Regarding `Cc1ccc(N2CCC(C3CCN(CC(C)C)CC3)C2)nn1` (stereo unspecified), the cytotoxicity at 10 µM is -6.81%.

Take `CN(Cc1n[nH]c2c1CCCC2)c1nc2c(c(=O)[nH]1)CCNCC2`: the cytotoxicity at 10 µM was -20.1%.

For the molecule `CN(C)CCO[C@H]1C[C@@H](O)C12CCN(c1ncccc1Cl)CC2`, the cytotoxicity at 10 µM turned out to be 5.37%.

As to `O=C1NCCCc2[nH]c(C3CCN(C(=O)C4CC4)CC3)nc21`, the cytotoxicity at 10 µM is -3.46%.

Turning to `CN(CCc1cn[nH]c1)Cc1nc(Cc2cccc(C(F)(F)F)c2)no1`, the cytotoxicity at 10 µM came to 0.361%.

Turning to `O=C(c1ccncc1)N1CCC(Oc2cccc(C(F)(F)F)c2)CC1`, the cytotoxicity at 10 µM is 14.1%.

Take `COC(=O)c1cc(NC(=O)NCC2CCS(=O)(=O)C2)ccc1Cl` (stereo unspecified): the cytotoxicity at 10 µM turned out to be 2.57%.

Take `COCCN(C)C[C@@H]1CN(C(=O)c2cccc(Cl)c2)C[C@@H]1CO`: the cytotoxicity at 10 µM was -16.7%.

For `Cc1nc(CN2CCCC(Cn3cc(CCO)nn3)C2)c2ccccn12` (stereo unspecified), the cytotoxicity at 10 µM turned out to be 3.28%.

As to `CC(=O)N1CCCn2nc(CNc3cc(C)ncn3)cc2C1`, the cytotoxicity at 10 µM is 5.19%.

In the case of `CCc1nc(CN(C)C(=O)C2CCC(=O)N(CC3CCCCC3)C2)no1` (stereo unspecified), the cytotoxicity at 10 µM came out at 4.46%.

As for `O=c1[nH]nc(CCCN2CCOCC2)n1Cc1cccc(F)c1`, the cytotoxicity at 10 µM was 7.04%.

For `CSc1cccc(CN(C)C(=O)CN2CCN(c3ncccn3)CC2)c1`, the cytotoxicity at 10 µM was 4.64%.

On to `CC(C)CC(O)C1CCN(Cc2ccc(N(C)C)nc2)CC1` (stereo unspecified), for which the cytotoxicity at 10 µM was determined as 1.75%.

For `COc1cc(F)c(C(=O)N2C[C@@H](CN(C)CCO)[C@@H](CO)C2)c(F)c1`, the cytotoxicity at 10 µM was -1.53%.

With `CCCOc1ccc(C(=O)N[C@@H]2CCNC[C@H]2O)cc1Cl`, the cytotoxicity at 10 µM was -10.4%.

For `Cc1noc(C)c1CN1CCC(c2nnc(Cn3cccn3)n2C)CC1`, the cytotoxicity at 10 µM is 3.82%.

In the case of `COCc1nnc(C(=O)N2CC(N3CCCCC3)C2)o1`, the cytotoxicity at 10 µM was -3.57%.

As to `Cc1ccc(C)c(OCc2cc(C(=O)N(C)CC(O)CO)no2)c1` (stereo unspecified), the cytotoxicity at 10 µM worked out at 2.55%.

Regarding `COCC[C@]1(O)CCN(Cc2nc(C)cs2)C[C@H]1C`, the cytotoxicity at 10 µM was determined as 10.5%.

As for `Cc1ccnn1CC(=O)N1CCN(C2CCc3ccccc3C2)CC1` (stereo unspecified), the cytotoxicity at 10 µM is -131%.

In the case of `Cc1ccc2c(c1)c(CNC(=O)C1CCCN(CC(N)=O)C1)nn2C` (stereo unspecified), the cytotoxicity at 10 µM was -17.9%.

Turning to `CCN(Cc1ccncc1)C(=O)C(C)n1ccnc1C(C)C` (stereo unspecified), the cytotoxicity at 10 µM stood at 2.79%.

`COCCCN(Cc1cnc(N2CCCC2)nc1)C1CCN(C)CC1`: the cytotoxicity at 10 µM was -10.3%.

For the molecule `COCCNC(=O)c1cc(S(=O)(=O)N2CCCC2)cs1`, the cytotoxicity at 10 µM amounted to 6.15%.

In the case of `CC(C)COc1ccccc1CN(C)C(=O)c1cc(=O)[nH]c(=O)[nH]1`, the cytotoxicity at 10 µM was 2.05%.

Take `Cc1nc[nH]c1CN1CCn2nc(CN3CC[C@H](F)C3)cc2C1`: the cytotoxicity at 10 µM turned out to be 5.01%.

In the case of `Cc1noc(-c2ccnc(N3CCN(C4CCOCC4)CC3)c2)n1`, the cytotoxicity at 10 µM worked out at 1.83%.

As for `c1nc(N2CCCC2Cn2cncn2)c2sccc2n1` (stereo unspecified), the cytotoxicity at 10 µM is -9.19%.

Turning to `Cc1ccccc1C1(C(=O)NCCN2CCCCC2C)CCOCC1` (stereo unspecified), the cytotoxicity at 10 µM is -1.69%.

On to `CN(Cc1ccccc1)CC(O)Cn1cnc2sccc2c1=O` (stereo unspecified), for which the cytotoxicity at 10 µM is -6.54%.

Take `CNC(=O)NCc1nn(-c2ccccc2)c2c1CCC2`: the cytotoxicity at 10 µM is -10.8%.

As for `COCCc1noc(CN2CCCCC2Cn2cncn2)n1` (stereo unspecified), the cytotoxicity at 10 µM is -1.9%.

Regarding `Cc1nc(CN2CCCC2c2c(C)nn(C)c2Cl)no1` (stereo unspecified), the cytotoxicity at 10 µM was found to be 1.85%.

On to `Cc1cc(C(=O)NCCN2CCN(S(C)(=O)=O)CC2)no1`, for which the cytotoxicity at 10 µM was -6.29%.

Turning to `Cc1cc(C)c2[nH]c(C)c(CC(=O)N(C)CCN(C)C)c2c1`, the cytotoxicity at 10 µM was found to be 2.49%.

Take `COCCN1C(=O)CCC12CCC(NCc1nccs1)CC2` (stereo unspecified): the cytotoxicity at 10 µM was found to be 7.01%.

As to `O=C(C1CC1)N1CCC[C@]2(C[C@@H](OCc3ccncc3)CO2)C1`, the cytotoxicity at 10 µM stood at 6.46%.

Take `Cn1cccc1C(=O)N1CCN(Cc2cccnc2)c2ncccc2C1`: the cytotoxicity at 10 µM was 10.9%.

`CNC(=O)[C@H]1C[C@H]2OCC[C@H]2N(CC2CC2)C1`: the cytotoxicity at 10 µM stood at 4.17%.

On to `Cc1nc(CN2CCO[C@H]3[C@H](OCC(=O)N(C)C)CC[C@@H]32)cs1`, for which the cytotoxicity at 10 µM stood at 0.129%.

On to `CC(C)N1CCOCC2(CN(Cc3nccs3)CCO2)C1` (stereo unspecified), for which the cytotoxicity at 10 µM was -0.653%.

On to `CN(Cc1cccnc1)C1COC2(CCN(Cc3nccs3)CC2)C1` (stereo unspecified), for which the cytotoxicity at 10 µM is 6.37%.

As to `CN(Cc1cncnc1)[C@@H]1CN(Cc2ccco2)C[C@@H]2CCCO[C@@H]21`, the cytotoxicity at 10 µM is -1.6%.

In the case of `CNC(=O)[C@H]1C[C@H]2OCC[C@H]2N(Cc2ccc(C)o2)C1`, the cytotoxicity at 10 µM was determined as 11.8%.
